Columns and labels:
U-251 = test: Antiproliferative activity against human U251MG cells after 72 hrs by sulforhodamine B assay; type: functional, cell-based; details: U-251, 72 h
Summary of the method: (§1)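 Established GBM lines grown under conditions similar to the short-term cultures (Hams F10, 10% foetal calf serum, 37 °C, no CO₂). Seeded at 3000 cells per well and grown 48 h to exponential phase. Exposed 72 h to serial dilutions from DMSO stocks. Fixed in 10% TCA, stained with 0.4% SRB in 1% acetic acid, dye dissolved in 10mM Tris, absorbance 560nm. EC50 by non-linear variable-slope fit.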

[1] = Antiproliferative activity against human IN1528 cells after 72 hrs by sulforhodamine B assay; type: functional, cell-based; details: IN1528, 72 h
Summary of the method: (§2)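 Short-term cultures derived from about 10mg of adult GBM biopsy tissue, used at passages 10 to 14. Grown in Hams F10 with 10% foetal calf serum at 37 °C without CO₂. Seeded at 3000 cells per well, then grown 48 h to exponential phase. Treated 72 h with serial dilutions from DMSO stocks. SRB read-out at 560nm. EC50 from a variable-slope sigmoidal dose-response fit.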

[2] = Antiproliferative activity against human IN1760 cells after 72 hrs by sulforhodamine B assay; type: functional, cell-based; details: IN1760, 72 h; summary of the method: as §2
U-87 MG = test: Antiproliferative activity against human U87MG cells after 72 hrs by sulforhodamine B assay; type: functional, cell-based, U-87MG ATCC; summary of the method: as §1
[3] = Solubility of the compound in DMSO at >1250 uM; type: physicochemical
[4] = Antiproliferative activity against human IN1472 cells after 72 hrs by sulforhodamine B assay; type: functional, cell-based; details: IN1472, 72 h; summary of the method: as §2

Cc1c(O)ccc(O)c1C
EC50 (U-251): 17 µM

O=C1c2ccccc2C(=O)N1c1ccccc1O
EC50 (U-251): 916 µM | EC50 [1]: 744 µM | EC50 [2]: 1080 µM

Cc1ccc(O)c(-c2cc3ccccc3[nH]2)c1
EC50 (U-251): 21 µM | EC50 [1]: 29 µM | EC50 [2]: 32 µM

Oc1ccccc1-c1nc2ccccc2o1
EC50 (U-87 MG): 52 µM | EC50 (U-251): 2260 µM | EC50 [2]: > 2500 µM

Oc1ccccc1-c1nc2ccccc2s1
solubility [3]: Insoluble | EC50 (U-87 MG): > 1250 µM | EC50 (U-251): > 1250 µM | EC50 [1]: > 1250 µM | EC50 [2]: > 1250 µM | EC50 [4]: > 1.25 mM

Oc1ccccc1-c1nc2ccccc2[nH]1
EC50 (U-251): 23 µM | EC50 [1]: 25 µM | EC50 [2]: 36 µM

Oc1ccccc1-c1c[nH]c2ccccc12
EC50 (U-251): 95 µM | EC50 [1]: 120 µM | EC50 [2]: 231 µM

Oc1ccccc1OCc1ccccc1
EC50 (U-251): 304 µM | EC50 [1]: 193 µM | EC50 [2]: 371 µM

Oc1ccccc1-c1ccc2ccccc2c1
EC50 (U-87 MG): 48 µM | EC50 (U-251): 92 µM | EC50 [1]: 104 µM | EC50 [2]: > 1000 µM

CCCCCCC(=O)Oc1ccccc1-c1cc2ccccc2[nH]1
EC50 (U-251): 38 µM | EC50 [1]: 29 µM

CC(=O)Oc1ccccc1-c1cc2ccccc2[nH]1
EC50 (U-251): 31 µM | EC50 [1]: 80 µM

Nc1ccccc1-c1cc2ccccc2[nH]1
EC50 (U-87 MG): 257 µM | EC50 (U-251): 328 µM | EC50 [1]: 153 µM | EC50 [4]: 0.155 mM

O=C(Oc1ccccc1-c1cc2ccccc2[nH]1)c1ccccc1
EC50 (U-251): 39 µM | EC50 [1]: 38 µM

Oc1ccc(-c2ccccc2)cc1
EC50 (U-251): 102 µM | EC50 [1]: 85 µM | EC50 [2]: 81 µM

Oc1ccccc1-c1cc2ccccc2[nH]1 [2-(2'-HYDROXYPHENYL)-1H-INDOLE]
EC50 (U-87 MG): 126 µM | EC50 (U-251): 130 µM | EC50 [1]: 99 µM | EC50 [2]: 185 µM | EC50 [4]: > 0.625 mM

COc1ccccc1-c1cc2ccccc2[nH]1 [2-(2'-METHOXYPHENYL)-1H-INDOLE]
EC50 (U-87 MG): > 625 µM

c1ccc(-c2cc3ccccc3[nH]2)cc1 [2-PHENYL-1H-INDOLE]
EC50 (U-87 MG): > 625 µM | EC50 (U-251): > 625 µM | EC50 [1]: > 625 µM | EC50 [2]: > 625 µM | EC50 [4]: > 0.625 mM

Oc1ccccc1-c1ccccc1 [2-PHENYLPHENOL]
EC50 (U-251): 372 µM | EC50 [1]: 361 µM | EC50 [2]: 236 µM

CC(=O)Oc1ccccc1C(=O)O [ASPIRIN]
EC50 (U-87 MG): 723 µM | EC50 (U-251): 1340 µM | EC50 [1]: 787 µM | EC50 [2]: > 4000 µM | EC50 [4]: 1.41 mM

COc1ccccc1O [GUAIACOL]
EC50 (U-87 MG): 492 µM | EC50 (U-251): 1140 µM | EC50 [1]: 813 µM | EC50 [2]: > 4000 µM | EC50 [4]: 2.02 mM

Oc1ccc(O)cc1 [HYDROQUINONE]
EC50 (U-251): 57 µM

c1ccc2[nH]ccc2c1 [INDOLE]
EC50 (U-87 MG): > 625 µM | EC50 (U-251): > 625 µM | EC50 [1]: > 625 µM | EC50 [2]: > 625 µM | EC50 [4]: > 0.625 mM

O=[N+]([O-])c1ccccc1O [NITROPHENOLATE]
EC50 (U-87 MG): 888 µM | EC50 (U-251): 1250 µM | EC50 [1]: 890 µM | EC50 [2]: > 4000 µM

Cc1ccccc1O [ORTHOCRESOL]
EC50 (U-87 MG): 664 µM | EC50 (U-251): 1560 µM | EC50 [1]: 744 µM | EC50 [2]: > 4000 µM | EC50 [4]: 1.44 mM

Oc1ccccc1 [PHENOL]
EC50 (U-87 MG): 834 µM | EC50 (U-251): 1230 µM | EC50 [1]: 747 µM | EC50 [2]: > 4000 µM | EC50 [4]: 1.73 mM

NC(=O)c1ccccc1O [SALICYLAMIDE]
EC50 (U-87 MG): 760 µM | EC50 (U-251): 1200 µM | EC50 [1]: 793 µM | EC50 [2]: > 4000 µM | EC50 [4]: 1.39 mM

Source: ChEMBL document CHEMBL4368875, “Towards identifying potent new hits for glioblastoma” (Medchemcomm, 2018)
